In ChEMBL document CHEMBL4017549, “Structural Basis of Inhibition of ERα-Coactivator Interaction by High-Affinity N-Terminus Isoaspartic Acid Tethered Helical Peptides” (J Med Chem, 2017):
Activity calls are given as the source filed them. The rule behind the calls is not given here.

How the values were obtained:
Homo sapiens [1] = species: Homo sapiens; experiment: Selectivity ratio of Kd for recombinant human GST-tagged PGR LBD ([…] residues) to Kd for recombinant human ERalpha LBD (301 to 553 residues)
Procedure, shortened: (§1)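 Ratio of KD values, each from fluorescence polarization of 10 nM FITC-peptide titrated with the respective LBD after 40 min in the dark at 298 K, with the matching ligand in buffer (10 μM 17β-estradiol, progesterone or vitamin D3).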

[2] = Drug uptake in human MCF7 cell nucleus at 5 uM after 3 hrs in presence of 10 nM E2 by DAPI-staining based confocal laser scanning microscopic analysis
[3] = Drug uptake in human MCF7 cells at 5 uM after 3 hrs in presence of 10 nM E2 by DAPI-staining based confocal laser scanning microscopic analysis; conditions: mcf7, 3 h
Estrogen receptor = biological target: T1, Estrogen receptor (Homo sapiens, UniProt P03372); experiment: Binding affinity to recombinant human GFP-fused ERalpha LBD (301 to 553 residues) expressed in Escherichia coli BL21(DE3) after 40 mins in presence of 17beta-estradiol by fluorescence polarization assay
T1 sequence (P03372 whole entry): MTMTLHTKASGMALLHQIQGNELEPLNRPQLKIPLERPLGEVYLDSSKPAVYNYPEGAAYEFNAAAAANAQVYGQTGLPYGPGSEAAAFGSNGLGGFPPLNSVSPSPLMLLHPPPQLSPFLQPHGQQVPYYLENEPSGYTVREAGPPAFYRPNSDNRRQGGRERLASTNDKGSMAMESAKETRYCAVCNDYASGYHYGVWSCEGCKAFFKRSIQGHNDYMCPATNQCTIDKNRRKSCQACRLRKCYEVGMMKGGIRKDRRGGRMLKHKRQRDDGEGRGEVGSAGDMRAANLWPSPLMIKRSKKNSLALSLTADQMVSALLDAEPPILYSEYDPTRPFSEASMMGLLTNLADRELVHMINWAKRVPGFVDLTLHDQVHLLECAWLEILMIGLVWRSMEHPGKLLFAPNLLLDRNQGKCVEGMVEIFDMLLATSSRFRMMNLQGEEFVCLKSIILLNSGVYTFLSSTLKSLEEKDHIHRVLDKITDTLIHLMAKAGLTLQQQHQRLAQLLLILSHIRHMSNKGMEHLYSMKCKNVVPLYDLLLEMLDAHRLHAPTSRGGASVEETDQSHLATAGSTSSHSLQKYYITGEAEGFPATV

[4] = biological target: T2, Estrogen receptor (Homo sapiens) (UniProt P03372); experiment: Binding affinity to recombinant human GFP-fused ERalpha LBD (301 to 553 residues) expressed in Escherichia coli BL21(DE3) in presence of ERalpha inhibitor 4-hydroxytamoxifen by ITC
T2 sequence (whole entry): T1 sequence (P03372 whole entry)
Procedure, shortened: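 ITC at 25 °C. 50 μM peptide injected in 2 μL steps into 5 μM ERα LBD in 50 mM Tris pH 8.0, 150 mM NaCl, 1 mM TCEP containing 0.1 mM 4-hydroxytamoxifen instead of estradiol. Isotherm fitted.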

Homo sapiens [5] = species: Homo sapiens; experiment: Selectivity ratio of Kd for recombinant human GST-tagged VDR LBD (156 to 453 residues) to Kd for recombinant human ERalpha LBD (301 to 553 residues); procedure, shortened: as §1
[6] = biological target: T2, Estrogen receptor (Homo sapiens); experiment: Binding affinity to recombinant human GFP-fused ERalpha LBD (301 to 553 residues) expressed in Escherichia coli BL21(DE3) in presence of 17beta-estradiol by ITC
Procedure, shortened: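 ITC at 25 °C. 2 μL injections of 50 μM peptide into 5 μM ERα LBD in 50 mM Tris pH 8.0, 150 mM NaCl, 1 mM TCEP, 0.1 mM 17β-estradiol. Binding isotherm fitted for affinity.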

[7] = Drug uptake in human U2OS cells assessed per million cells at 5 uM after 3 hrs by FACS analysis; format: ADME, cell-based
Procedure, shortened: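 Adherent cells seeded overnight, then exposed to 5 μM FITC-labelled peptide or DMSO in FBS-free medium, 3 h, 37 °C. After PBS washes (three), about 10000 cells per sample analysed by flow cytometry; mean cellular fluorescence intensity calculated. More than two independent experiments, SEM.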

Progesterone receptor = biological target: T3, Progesterone receptor (Homo sapiens, UniProt P06401); experiment: Binding affinity to recombinant human GST-tagged PGR LBD (678 to 933 residues) expressed in Escherichia coli BL21 star(DE3) after 40 mins in presence of progesterone by fluorescence polarization assay
T3 sequence (P06401 whole entry): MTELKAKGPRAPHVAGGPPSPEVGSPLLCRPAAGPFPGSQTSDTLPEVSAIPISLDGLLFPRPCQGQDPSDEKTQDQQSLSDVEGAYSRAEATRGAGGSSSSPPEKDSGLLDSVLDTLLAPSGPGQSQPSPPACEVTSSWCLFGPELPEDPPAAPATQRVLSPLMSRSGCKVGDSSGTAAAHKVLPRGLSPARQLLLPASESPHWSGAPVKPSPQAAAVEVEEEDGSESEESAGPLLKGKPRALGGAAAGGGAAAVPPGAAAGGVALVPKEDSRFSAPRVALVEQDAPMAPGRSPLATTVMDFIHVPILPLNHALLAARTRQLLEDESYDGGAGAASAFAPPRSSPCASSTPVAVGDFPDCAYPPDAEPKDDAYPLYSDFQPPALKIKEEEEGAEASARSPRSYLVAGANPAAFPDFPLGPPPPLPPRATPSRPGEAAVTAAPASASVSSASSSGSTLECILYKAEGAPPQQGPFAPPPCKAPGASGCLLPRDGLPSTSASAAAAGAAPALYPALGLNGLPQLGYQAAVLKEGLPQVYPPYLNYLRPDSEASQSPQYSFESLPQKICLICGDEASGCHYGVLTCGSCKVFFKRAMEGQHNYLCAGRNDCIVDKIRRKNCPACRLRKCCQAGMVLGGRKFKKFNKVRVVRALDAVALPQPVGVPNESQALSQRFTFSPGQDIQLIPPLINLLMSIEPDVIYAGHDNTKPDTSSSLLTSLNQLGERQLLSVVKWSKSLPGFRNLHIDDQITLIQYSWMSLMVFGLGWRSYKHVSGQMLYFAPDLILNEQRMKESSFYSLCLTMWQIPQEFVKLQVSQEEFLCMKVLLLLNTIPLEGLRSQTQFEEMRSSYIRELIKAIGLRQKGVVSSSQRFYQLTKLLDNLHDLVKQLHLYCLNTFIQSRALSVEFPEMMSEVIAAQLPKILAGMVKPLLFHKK
Procedure, shortened: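 FITC-labelled peptide at 10 nM final with increasing GST-PgR LBD in 20 mM Tris-HCl pH 8.0, 150 mM NaCl, 5% glycerol, 1 mM TCEP plus 10 μM progesterone. 40 min dark incubation, polarization at 298 K (ex 480/em 535 nm). KD by nonlinear regression against protein concentration.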

Selectivity ratio (Homo sapiens [1]): 3.7 | Drug uptake [2]: Active | Drug uptake [3]: Active | Kd (Estrogen receptor): 67 nM | Activity [4]: inactive | Selectivity ratio (Homo sapiens [5]): > 30 | Activity [6]: Active | Drug uptake [7]: Active | Kd (Progesterone receptor): 248 nM
Compound: CC[C@H](C)[C@@H]1NC(=O)C[C@H](NC(=O)[C@H](CCCNC(=N)N)NC(=O)CCNC(=S)Nc2ccc3c(c2)C(=O)OC32c3ccc(O)cc3Oc3cc(O)ccc32)C(=O)NCC(C(=O)N[C@@H](CCCNC(=N)N)C(=O)NC(CC(C)(C)C)C(=O)NC(CC(C)(C)C)C(=O)N[C@@H](CCC(N)=O)C(N)=O)NC(=O)C(CC(C)(C)C)NC1=O (some centres undefined)
